In ChEMBL document CHEMBL5653631, “A Potent and Selective ULK1 Inhibitor Suppresses Autophagy and Sensitizes Cancer Cells to Nutrient Stress” (iScience, 2018):
Each block holds one molecule with its values, some of them ahead of it.

Assays:
[1] = target: Glycogen synthase kinase-3 alpha (Homo sapiens) (UniProt P49840); experiment: Inhibition of human recombinant GSK3A at 500 nM in presence of ATP by radiometric assay relative to control
[2] = target: Aurora kinase B (Homo sapiens) (UniProt Q96GD4); experiment: Inhibition of human recombinant AurB at 500 nM in presence of ATP by radiometric assay relative to control
Summary of the method: (§1)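 Part of a radiometric in vitro activity panel of 327 recombinant human kinases. Each kinase was tested in duplicate at one inhibitor concentration. Activity remaining was expressed as a percentage of the vehicle control, and percent inhibition was taken as 100 minus that value.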

[3] = target: Serine/threonine-protein kinase/endoribonuclease IRE1 (Homo sapiens) (UniProt O75460); experiment: Inhibition of human recombinant IRE1 at 500 nM related to control ULK1
Serine/threonine-protein kinase/endoribonuclease IRE1 (Homo sapiens), sequence (O75460 19-977 limits assumed): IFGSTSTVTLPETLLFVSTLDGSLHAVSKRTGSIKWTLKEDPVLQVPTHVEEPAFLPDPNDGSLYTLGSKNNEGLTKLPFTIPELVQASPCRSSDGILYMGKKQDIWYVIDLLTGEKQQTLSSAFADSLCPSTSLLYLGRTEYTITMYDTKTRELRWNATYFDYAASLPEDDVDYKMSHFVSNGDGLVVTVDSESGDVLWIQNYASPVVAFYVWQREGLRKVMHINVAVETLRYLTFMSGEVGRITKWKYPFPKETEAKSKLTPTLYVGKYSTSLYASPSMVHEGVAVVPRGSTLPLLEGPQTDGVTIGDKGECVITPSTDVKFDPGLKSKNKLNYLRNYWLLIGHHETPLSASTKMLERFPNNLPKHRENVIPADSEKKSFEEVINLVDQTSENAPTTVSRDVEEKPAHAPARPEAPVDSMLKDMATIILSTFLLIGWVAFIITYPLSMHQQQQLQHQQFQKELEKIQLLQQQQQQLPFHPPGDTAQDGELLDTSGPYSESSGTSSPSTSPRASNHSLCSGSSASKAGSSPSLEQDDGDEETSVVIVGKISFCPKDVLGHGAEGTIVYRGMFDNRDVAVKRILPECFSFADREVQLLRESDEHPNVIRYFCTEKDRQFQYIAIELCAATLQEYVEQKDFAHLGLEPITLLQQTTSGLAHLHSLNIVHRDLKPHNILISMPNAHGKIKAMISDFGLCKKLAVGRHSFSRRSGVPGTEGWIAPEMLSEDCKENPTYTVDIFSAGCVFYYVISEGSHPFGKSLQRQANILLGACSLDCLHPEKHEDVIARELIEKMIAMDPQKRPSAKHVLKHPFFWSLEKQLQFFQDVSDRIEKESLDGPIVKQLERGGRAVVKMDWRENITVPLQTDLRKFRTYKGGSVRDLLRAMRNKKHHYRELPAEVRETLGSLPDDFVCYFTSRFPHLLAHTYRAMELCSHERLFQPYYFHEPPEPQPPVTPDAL

[4] = target: T1, Ephrin type-B receptor 3 (Homo sapiens) (UniProt P54753); experiment: Inhibition of human recombinant EphB3 at 40 nM in presence of ATP by radiometric assay relative to control
T1 sequence (whole entry): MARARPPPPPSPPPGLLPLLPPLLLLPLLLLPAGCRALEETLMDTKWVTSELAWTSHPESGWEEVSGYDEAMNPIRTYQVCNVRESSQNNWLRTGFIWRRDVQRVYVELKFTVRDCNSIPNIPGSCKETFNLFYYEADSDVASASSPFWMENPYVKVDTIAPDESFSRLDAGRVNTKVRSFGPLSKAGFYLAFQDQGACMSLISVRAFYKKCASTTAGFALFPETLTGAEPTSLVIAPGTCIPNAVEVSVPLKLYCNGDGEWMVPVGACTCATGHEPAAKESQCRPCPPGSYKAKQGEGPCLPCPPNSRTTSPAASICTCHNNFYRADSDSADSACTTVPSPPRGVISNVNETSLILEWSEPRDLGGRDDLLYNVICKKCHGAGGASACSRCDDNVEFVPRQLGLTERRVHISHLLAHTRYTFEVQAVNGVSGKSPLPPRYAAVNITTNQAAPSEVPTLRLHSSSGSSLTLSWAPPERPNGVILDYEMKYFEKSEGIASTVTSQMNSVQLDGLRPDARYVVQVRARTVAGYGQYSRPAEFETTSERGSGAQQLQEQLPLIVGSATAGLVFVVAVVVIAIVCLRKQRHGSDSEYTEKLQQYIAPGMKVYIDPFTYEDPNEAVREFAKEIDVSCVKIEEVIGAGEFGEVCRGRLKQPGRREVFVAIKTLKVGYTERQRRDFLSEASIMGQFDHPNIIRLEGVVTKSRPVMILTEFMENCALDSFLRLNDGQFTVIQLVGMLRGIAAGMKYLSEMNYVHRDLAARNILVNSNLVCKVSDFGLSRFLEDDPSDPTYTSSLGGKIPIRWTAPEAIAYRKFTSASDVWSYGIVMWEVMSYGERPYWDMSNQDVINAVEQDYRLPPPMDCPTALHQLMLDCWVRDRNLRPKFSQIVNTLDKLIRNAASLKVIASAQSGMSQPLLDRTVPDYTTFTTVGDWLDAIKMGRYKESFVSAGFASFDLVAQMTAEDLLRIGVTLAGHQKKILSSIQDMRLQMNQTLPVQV

[5] = target: Serine-protein kinase ATM (Homo sapiens) (UniProt Q13315); experiment: Inhibition of human recombinant ATM at 40 nM in presence of ATP by radiometric assay relative to control
Summary of the method: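 Panel of 327 recombinant human kinases, each assayed in vitro by radiometric activity assay in duplicate at a single inhibitor concentration per compound, chosen with reference to its ULK1 inhibition. Activity remaining was expressed as percent of vehicle control, and percent inhibition was calculated as 100 minus percent activity remaining.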

[6] = target: Insulin receptor-related protein (Homo sapiens) (UniProt P14616); experiment: Inhibition of human recombinant IRR at 40 nM related to control ULK1
Insulin receptor-related protein (Homo sapiens), sequence (P14616 27-742 limits assumed): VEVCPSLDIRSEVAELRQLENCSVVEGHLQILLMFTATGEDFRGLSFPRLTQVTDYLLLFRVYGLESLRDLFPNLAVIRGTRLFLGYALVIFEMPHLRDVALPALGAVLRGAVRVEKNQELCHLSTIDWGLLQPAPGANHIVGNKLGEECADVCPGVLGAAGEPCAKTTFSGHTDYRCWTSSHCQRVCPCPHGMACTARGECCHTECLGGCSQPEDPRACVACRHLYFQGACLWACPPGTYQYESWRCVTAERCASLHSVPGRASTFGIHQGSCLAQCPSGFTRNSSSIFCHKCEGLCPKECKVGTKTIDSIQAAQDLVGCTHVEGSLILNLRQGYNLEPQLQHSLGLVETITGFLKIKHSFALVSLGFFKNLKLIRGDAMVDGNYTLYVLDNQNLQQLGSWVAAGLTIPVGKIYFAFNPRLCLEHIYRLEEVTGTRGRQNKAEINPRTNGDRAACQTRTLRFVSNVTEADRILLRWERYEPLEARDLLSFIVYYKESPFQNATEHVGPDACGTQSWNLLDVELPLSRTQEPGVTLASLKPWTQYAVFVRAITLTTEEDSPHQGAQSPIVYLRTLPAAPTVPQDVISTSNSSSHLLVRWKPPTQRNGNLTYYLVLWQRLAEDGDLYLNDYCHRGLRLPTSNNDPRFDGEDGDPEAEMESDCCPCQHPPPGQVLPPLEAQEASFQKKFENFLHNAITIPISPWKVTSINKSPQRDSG
Insulin receptor-related protein (Homo sapiens), sequence (P14616 747-1297 limits assumed): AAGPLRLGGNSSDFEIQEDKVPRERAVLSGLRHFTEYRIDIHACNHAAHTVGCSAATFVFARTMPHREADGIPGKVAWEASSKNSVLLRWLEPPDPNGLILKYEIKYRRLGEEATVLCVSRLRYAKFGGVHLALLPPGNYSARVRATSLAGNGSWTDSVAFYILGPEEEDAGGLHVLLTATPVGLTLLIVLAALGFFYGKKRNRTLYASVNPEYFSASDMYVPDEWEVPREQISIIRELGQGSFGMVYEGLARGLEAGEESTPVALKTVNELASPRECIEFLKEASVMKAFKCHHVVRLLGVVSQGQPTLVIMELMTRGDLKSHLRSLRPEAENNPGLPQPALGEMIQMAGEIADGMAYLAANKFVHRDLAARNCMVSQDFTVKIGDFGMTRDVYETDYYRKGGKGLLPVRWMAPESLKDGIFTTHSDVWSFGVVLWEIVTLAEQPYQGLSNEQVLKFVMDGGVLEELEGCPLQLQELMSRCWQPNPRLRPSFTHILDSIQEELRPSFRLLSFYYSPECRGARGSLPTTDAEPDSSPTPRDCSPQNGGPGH

[7] = target: Fibroblast growth factor receptor 1 (Homo sapiens) (UniProt P11362); experiment: Inhibition of human recombinant FGFR1 at 40 nM related to control ULK1
Fibroblast growth factor receptor 1 (Homo sapiens), sequence (P11362 22-822 limits assumed): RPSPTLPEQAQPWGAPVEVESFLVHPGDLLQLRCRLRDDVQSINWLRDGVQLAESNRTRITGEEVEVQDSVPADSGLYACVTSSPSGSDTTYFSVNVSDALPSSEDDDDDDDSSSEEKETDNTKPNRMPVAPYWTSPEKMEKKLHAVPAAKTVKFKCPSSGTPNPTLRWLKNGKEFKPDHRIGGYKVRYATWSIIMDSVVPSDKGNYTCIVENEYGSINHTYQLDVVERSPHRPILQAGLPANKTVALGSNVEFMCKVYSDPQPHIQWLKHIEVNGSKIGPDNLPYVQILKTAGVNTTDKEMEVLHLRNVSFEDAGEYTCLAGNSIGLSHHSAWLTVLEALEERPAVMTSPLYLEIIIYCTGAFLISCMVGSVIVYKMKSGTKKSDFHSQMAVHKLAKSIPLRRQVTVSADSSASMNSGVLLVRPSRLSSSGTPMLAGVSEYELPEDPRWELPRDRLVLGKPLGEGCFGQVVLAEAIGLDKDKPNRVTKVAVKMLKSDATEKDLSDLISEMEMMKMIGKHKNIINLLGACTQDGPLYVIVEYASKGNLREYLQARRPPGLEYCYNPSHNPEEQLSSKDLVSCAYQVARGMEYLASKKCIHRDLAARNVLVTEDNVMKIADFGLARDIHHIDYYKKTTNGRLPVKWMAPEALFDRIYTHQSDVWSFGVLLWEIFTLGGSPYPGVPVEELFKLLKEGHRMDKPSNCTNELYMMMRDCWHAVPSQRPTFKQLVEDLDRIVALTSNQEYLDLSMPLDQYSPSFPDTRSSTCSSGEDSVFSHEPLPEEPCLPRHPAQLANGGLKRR

[8] = target: Serine/threonine-protein kinase PAK 6 (Homo sapiens) (UniProt Q9NQU5); experiment: Inhibition of human recombinant PAK6 at 40 nM related to control ULK1
[9] = target: T2, Beta-adrenergic receptor kinase 1 (Homo sapiens) (UniProt P25098); experiment: Inhibition of human recombinant BARK1 at 40 nM in presence of ATP by radiometric assay relative to control; summary of the method: as §1
T2 sequence (whole entry): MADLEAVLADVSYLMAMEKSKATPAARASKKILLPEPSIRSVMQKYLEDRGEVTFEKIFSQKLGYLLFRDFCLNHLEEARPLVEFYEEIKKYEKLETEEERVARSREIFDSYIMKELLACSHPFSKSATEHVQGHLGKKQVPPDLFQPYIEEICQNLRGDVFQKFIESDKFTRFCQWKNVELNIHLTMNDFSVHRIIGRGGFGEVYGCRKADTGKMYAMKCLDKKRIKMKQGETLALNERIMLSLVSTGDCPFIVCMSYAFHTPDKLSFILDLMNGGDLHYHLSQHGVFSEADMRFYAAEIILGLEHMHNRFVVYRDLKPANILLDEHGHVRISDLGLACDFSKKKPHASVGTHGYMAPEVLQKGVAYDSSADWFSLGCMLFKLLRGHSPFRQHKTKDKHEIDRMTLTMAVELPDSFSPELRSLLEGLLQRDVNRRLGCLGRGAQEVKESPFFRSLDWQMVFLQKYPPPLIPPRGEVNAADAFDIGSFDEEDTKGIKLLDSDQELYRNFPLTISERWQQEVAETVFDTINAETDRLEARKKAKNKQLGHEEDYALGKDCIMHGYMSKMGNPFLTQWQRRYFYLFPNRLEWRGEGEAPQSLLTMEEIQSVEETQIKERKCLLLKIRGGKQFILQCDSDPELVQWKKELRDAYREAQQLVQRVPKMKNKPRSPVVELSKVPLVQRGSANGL

[10] = target: Calcium/calmodulin-dependent protein kinase type II subunit beta (Homo sapiens) (UniProt Q13554); experiment: Inhibition of human recombinant CaMK2b at 40 nM related to control ULK1
[11] = target: T1, Ephrin type-B receptor 3 (Homo sapiens); experiment: Inhibition of human recombinant EphB3 at 40 nM related to control ULK1
[12] = target: RAC-gamma serine/threonine-protein kinase (Homo sapiens) (UniProt Q9Y243); experiment: Inhibition of human recombinant AKT3 at 15 nM in presence of ATP by radiometric assay relative to control
RAC-gamma serine/threonine-protein kinase (Homo sapiens), sequence (Q9Y243 whole entry): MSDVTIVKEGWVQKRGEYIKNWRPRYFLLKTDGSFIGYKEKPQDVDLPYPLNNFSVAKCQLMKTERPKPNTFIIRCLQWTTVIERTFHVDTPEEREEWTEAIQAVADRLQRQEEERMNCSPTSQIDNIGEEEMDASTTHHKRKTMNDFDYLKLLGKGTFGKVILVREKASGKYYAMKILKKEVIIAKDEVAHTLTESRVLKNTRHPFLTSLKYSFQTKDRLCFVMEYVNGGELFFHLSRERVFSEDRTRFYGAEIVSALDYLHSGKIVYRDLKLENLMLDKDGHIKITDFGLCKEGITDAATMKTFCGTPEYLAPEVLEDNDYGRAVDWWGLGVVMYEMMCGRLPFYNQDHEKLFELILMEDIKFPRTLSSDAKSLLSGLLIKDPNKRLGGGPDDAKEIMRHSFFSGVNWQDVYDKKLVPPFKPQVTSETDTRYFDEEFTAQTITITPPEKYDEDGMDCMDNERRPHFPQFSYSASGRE
Summary of the method: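 Panel of 327 recombinant human kinases in radiometric activity assays, each screened in duplicate at a single inhibitor concentration; percent activity remaining relative to vehicle control, percent inhibition taken as 100 minus activity remaining.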

Homo sapiens = species: Homo sapiens; experiment: Inhibition of human recombinant CK1d at 15 nM in presence of ATP by radiometric assay relative to control
[13] = target: Tyrosine-protein kinase FRK (Homo sapiens) (UniProt P42685); experiment: Inhibition of human recombinant FRK at 15 nM in presence of ATP by radiometric assay relative to control
Tyrosine-protein kinase FRK (Homo sapiens), sequence (P42685 whole entry): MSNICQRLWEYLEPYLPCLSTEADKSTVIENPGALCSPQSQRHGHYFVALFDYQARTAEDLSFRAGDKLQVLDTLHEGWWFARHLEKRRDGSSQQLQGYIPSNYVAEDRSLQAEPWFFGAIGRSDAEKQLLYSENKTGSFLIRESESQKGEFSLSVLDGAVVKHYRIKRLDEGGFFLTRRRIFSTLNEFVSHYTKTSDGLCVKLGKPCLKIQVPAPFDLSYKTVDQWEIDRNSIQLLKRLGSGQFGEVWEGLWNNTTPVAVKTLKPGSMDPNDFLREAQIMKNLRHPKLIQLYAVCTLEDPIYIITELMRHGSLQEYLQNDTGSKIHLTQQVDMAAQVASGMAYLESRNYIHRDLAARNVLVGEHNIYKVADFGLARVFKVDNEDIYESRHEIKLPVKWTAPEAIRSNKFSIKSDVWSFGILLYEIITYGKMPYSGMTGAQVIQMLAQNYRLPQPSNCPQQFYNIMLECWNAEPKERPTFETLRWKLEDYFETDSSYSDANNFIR

[14] = target: Serine/threonine-protein kinase PAK 3 (Homo sapiens) (UniProt O75914); experiment: Inhibition of human recombinant PAK3 at 15 nM related to control ULK1
Serine/threonine-protein kinase PAK 3 (Homo sapiens), sequence (O75914 whole entry, looked up): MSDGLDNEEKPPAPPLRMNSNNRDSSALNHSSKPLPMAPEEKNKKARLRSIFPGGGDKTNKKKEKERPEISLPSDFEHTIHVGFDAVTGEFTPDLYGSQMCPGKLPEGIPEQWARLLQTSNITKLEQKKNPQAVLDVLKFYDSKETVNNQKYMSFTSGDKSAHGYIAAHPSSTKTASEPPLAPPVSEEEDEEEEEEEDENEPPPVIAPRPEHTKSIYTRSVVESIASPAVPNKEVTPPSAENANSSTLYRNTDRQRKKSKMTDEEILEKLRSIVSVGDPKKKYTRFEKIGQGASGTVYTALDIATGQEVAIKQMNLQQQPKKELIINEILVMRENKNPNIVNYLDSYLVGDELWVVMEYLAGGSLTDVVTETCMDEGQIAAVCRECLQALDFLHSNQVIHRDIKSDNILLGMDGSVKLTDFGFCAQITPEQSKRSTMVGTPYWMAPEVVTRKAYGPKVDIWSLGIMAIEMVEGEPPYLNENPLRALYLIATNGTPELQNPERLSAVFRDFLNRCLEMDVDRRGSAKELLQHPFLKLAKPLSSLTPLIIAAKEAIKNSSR

Glycogen synthase kinase-3 alpha (Homo sapiens), sequence (P49840 2-483 limits assumed): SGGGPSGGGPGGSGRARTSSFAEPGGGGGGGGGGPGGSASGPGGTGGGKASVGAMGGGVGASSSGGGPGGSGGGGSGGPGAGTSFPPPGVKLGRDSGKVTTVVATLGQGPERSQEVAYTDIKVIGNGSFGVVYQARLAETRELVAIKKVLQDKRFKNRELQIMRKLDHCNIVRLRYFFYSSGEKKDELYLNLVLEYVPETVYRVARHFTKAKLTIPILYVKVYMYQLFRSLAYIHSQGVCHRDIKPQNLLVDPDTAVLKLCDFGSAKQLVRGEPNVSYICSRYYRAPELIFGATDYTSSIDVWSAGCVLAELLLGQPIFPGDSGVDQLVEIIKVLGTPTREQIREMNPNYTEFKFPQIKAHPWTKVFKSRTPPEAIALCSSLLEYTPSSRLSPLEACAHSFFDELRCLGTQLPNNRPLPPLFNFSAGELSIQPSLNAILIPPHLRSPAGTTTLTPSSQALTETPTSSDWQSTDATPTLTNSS

inhibition [1]: 0%
inhibition [2]: 92%
fold change (FC) [3]: 0
SMILES: CNC(=O)c1ccccc1Oc1nc(Nc2cc(OC)c(OC)c(OC)c2)ncc1Br

inhibition [4]: 0%
inhibition [5]: 5%
fold change (FC) [6]: 0.03
fold change (FC) [7]: 0
fold change (FC) [8]: 0.1
inhibition [9]: 3%
fold change (FC) [10]: 0
fold change (FC) [11]: 0
SMILES: O=C(N[C@@H](C1CC1)C(F)(F)F)c1cc(-c2cnn3cc(-c4ccc(F)cc4)cnc23)cs1

inhibition [12]: 8%
inhibition (Homo sapiens): 3%
inhibition [13]: 13%
fold change (FC) [14]: 0.05
SMILES: CC(C)[C@H](NC(=O)c1cc(-c2cnn3cc(-c4ccc(OCCN5CCCCC5)cc4)cnc23)cs1)C(F)(F)F
